These results are taken from ChEMBL document CHEMBL3098012, “A novel tamoxifen derivative, ridaifen-F, is a nonpeptidic small-molecule proteasome inhibitor” (Eur J Med Chem, 2014).

Data set [1] concerns the target T1, Proteasome Macropain subunit MB1 (Homo sapiens, UniProt P28074).
T1 sequence (P28074 whole entry): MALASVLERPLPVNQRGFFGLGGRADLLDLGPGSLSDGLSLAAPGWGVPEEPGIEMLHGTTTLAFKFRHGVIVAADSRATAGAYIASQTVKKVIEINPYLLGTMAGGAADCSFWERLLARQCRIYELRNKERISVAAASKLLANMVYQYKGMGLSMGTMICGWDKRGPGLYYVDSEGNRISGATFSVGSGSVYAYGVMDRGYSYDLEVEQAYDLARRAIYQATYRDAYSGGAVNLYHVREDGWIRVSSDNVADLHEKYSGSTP
As to the kind of experiment: Inhibition of chymotrypsin-like activity of human 20S proteasome beta 5 subunit assessed as hydrolysis of succinyl-LLVY-AMC fluorogenic substrate measured for 1 hr by fluorometric analysis. Summed up: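 Purified human 20S proteasome (0.1 µg) incubated at 37 °C with 50 µM succinyl-LLVY-AMC (CT-L) or 20 µM Z-LLE-AMC (PGPH) and compound at 0.01–10 µM in 25 mM HEPES, 0.5 mM EDTA, 0.03% SDS. IC50 taken from inhibition curve; means of three experiments.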

Data set [2] is described as follows: Cytotoxicity against ER-negative HEK293 cells after 48 hrs by MTT assay. The data set is classed as cell-based. The settings on record: human. Summed up:
(§1)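 HEK293 (DMEM) or HL-60 (IMDM) cells, each with 10% FBS plus penicillin/streptomycin, seeded 5×10^3 cells/well in duplicate. Exposed 48 h to compound at […]. MTT reduction read as 560/750 nm absorbance ratio after HCl/2-propanol extraction. CyT50 from inhibition curve; means of triplicate.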

Data set [3] has as its system HL-60. As to the kind of experiment: Cytotoxicity against […] human HL60 cells after 48 hrs by MTT assay. It is filed as functional. The settings on record: HL-60, 48 h. Summed up:
as §1
In general terms: Formazan colour is commonly taken as a measure of viable cells.

The species named for data set [4] is Homo sapiens. Description: Inhibition of calpain (unknown origin) at >10 uM.
Data set [5] is filed under the species Homo sapiens. As to the kind of experiment: Inhibition of cathepsin (unknown origin) at >10 uM.
For data set [6], the target named is T1, Proteasome Macropain subunit MB1. As to the kind of experiment: Noncompetitive inhibition of chymotrypsin-like activity of human 20S proteasome beta 5 subunit assessed as hydrolysis of succinyl-LLVY-AMC fluorogenic substrate Lineweaver-Burk plot analysis.
For data set [7], the target named is T2, Proteasome component C5 (Homo sapiens) (UniProt P20618).
T2 sequence (whole entry): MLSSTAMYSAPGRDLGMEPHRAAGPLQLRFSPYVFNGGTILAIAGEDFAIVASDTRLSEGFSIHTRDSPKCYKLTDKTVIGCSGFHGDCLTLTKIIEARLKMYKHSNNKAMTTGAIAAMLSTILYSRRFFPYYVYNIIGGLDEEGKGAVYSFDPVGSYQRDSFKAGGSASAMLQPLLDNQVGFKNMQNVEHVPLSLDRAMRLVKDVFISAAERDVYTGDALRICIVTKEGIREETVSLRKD
Description: Inhibition of biotin-labeled belactosin A binding to human 20S proteasome beta 1 subunit at 1 to 100 uM preincubated for 1 hr followed by biotin-labeled belactosin A treatment measured after 1 hr by Western blotting analysis. Put shortly:
(§2)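 Purified human 20S proteasomes preincubated with varying inhibitor concentrations 1 h at 37 °C, then biotin-belactosin A added at 1 μM for a further 1 h. Proteins separated by SDS-PAGE, blotted to PVDF, blocked with 5% skim milk; biotin-labeled subunits detected with streptavidin-HRP and ECL. MG132 used as control.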
On the technique in general: Immunoblotting shows a protein as a band on a membrane.

The target of data set [8] is Proteasome Macropain subunit (Homo sapiens) (UniProt P49721). Description: Inhibition of biotin-labeled belactosin A binding to human 20S proteasome beta 2 subunit at 1 to 100 uM preincubated for 1 hr followed by biotin-labeled belactosin A treatment measured after 1 hr by Western blotting analysis. Summed up: as §2
Proteasome Macropain subunit (Homo sapiens), sequence (P49721 whole entry): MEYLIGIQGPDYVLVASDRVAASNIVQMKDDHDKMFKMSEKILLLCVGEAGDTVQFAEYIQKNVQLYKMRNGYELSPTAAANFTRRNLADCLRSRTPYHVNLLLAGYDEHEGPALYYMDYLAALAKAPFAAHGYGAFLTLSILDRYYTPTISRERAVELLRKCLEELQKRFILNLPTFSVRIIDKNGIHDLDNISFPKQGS
The test system of data set [9] is HeLa. Description: Induction of apoptosis in human HeLa cells assessed as PARP cleavage at 1 to 60 uM after 24 hrs by Western blotting analysis. The data set is classed as functional, cell-based. Put shortly: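 HeLa cells seeded 4×10^5 cells/well, incubated 24 h with varying compound concentrations; PARP cleavage detected in lysates by Western blotting.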

Activity calls are given as the source filed them. The calls are words filed in the database; no cut-off is given here.

Consider `CC(C)=C(c1ccc(OCCN2CCCCCC2)cc1)c1ccc(OCCN2CCCCCC2)cc1`, for which the IC50 in [1] stood at 1.66 µM. The same compound returned a CC50 at 48 h in [2] of 11.1 µM. The compound also displayed a cytotoxic concentration (CC50) in [3] of 10.7 µM.
The like results for `CC(=C(c1ccc(OCCN2CCCCCC2)cc1)c1ccc(OCCN2CCCCCC2)cc1)c1ccccc1` were, in that order, 0.9 µM, 18.9 µM and 6.87 µM.
As to `CCCCC(CCCC)=C(c1ccc(OCCN2CCCCCC2)cc1)c1ccc(OCCN2CCCCCC2)cc1`, the IC50 in data set [1] is above 10 µM. In data set [2], this compound gave a CC50 at 48 h above 30 µM. In [3], this compound gave a 50% cytotoxic concentration (CC50) of 25.3 µM.
Regarding `CCC(=C(c1ccc(OCCN(CC)CC)cc1)c1ccc(OCCN(CC)CC)cc1)c1ccccc1`, in data set [1], the IC50 is above 10 µM. Besides, the inhibition entry in data set [4] and in data set [5] was “inactive” throughout.
For `CCC=C(c1ccc(OCCN2CCCCCC2)cc1)c1ccc(OCCN2CCCCCC2)cc1`, the 50% inhibitory concentration (IC50) in [1] is 1.46 µM. In [2], this compound showed a CC50 at 48 h of 26.7 µM. Also, the CC50 in data set [3] was 22.6 µM.
As for `CCC(=C(c1ccc(OCCN2CCOCC2)cc1)c1ccc(OCCN2CCOCC2)cc1)c1ccccc1`, the IC50 in data set [1] turned out to be 7.19 µM. Moreover, the inhibition result in [4] and in [5] was “inactive” throughout.
Consider `C(=C(c1ccc(OCCN2CCCCCC2)cc1)c1ccc(OCCN2CCCCCC2)cc1)c1ccccc1`, for which the Ki in data set [6] amounted to 0.87 µM. Moreover, the IC50 in data set [1] worked out at 0.58 µM. Besides, in [2], the CC50 at 48 h is 6.06 µM. The same compound displayed a CC50 in data set [3] of 9.73 µM.
Regarding `c1cc(C2(c3ccc(OCCN4CCCCCC4)cc3)CCCCC2)ccc1OCCN1CCCCCC1`, the IC50 in data set [1] amounted to 1.94 µM. In data set [2], this compound returned a CC50 at 48 h of 17.5 µM. In addition, the CC50 in data set [3] is above 30 µM.
With `c1ccc(Cc2ccc(OCCN3CCCCCC3)cc2)cc1`, the inhibition result in data set [7] and in data set [8] was “Active” each time. In addition, the outcome in data set [9] was inactive. Also, in data set [1], the IC50 was above 10 µM. In addition, the CC50 at 48 h in data set [2] came to 27 µM. Besides, the CC50 in [3] was above 30 µM.
For `CCCCCCC(CCCCCC)=C(c1ccc(OCCN2CCCCCC2)cc1)c1ccc(OCCN2CCCCCC2)cc1`, the IC50 in data set [1] is above 10 µM. Further, the CC50 at 48 h in data set [2] was above 30 µM. Besides, the CC50 in data set [3] was above 30 µM.
`CCC(=C(c1ccc(OCCCN(C)C)cc1)c1ccc(OCCCN(C)C)cc1)c1ccccc1`: in data set [1], the IC50 is above 10 µM. Also, the inhibition result in [4] and in [5] was “inactive” in each case.
In the case of `CCC(CC)=C(c1ccc(OCCN2CCCCCC2)cc1)c1ccc(OCCN2CCCCCC2)cc1`, the IC50 in data set [1] came to 1.57 µM. The same compound displayed a 50% cytotoxic concentration (CC50) at 48 h in [2] of 6.02 µM. This compound also showed a CC50 in data set [3] of 8.87 µM.
The like results for `CC(O)(c1ccc(OCCN2CCCCCC2)cc1)c1ccc(OCCN2CCCCCC2)cc1` were, in that order, 1.66 µM, 22.7 µM and 7.06 µM.
On the same counts, the results for `c1cc(C(=C2CCCCC2)c2ccc(OCCN3CCCCCC3)cc2)ccc1OCCN1CCCCCC1` are 2.19 µM, 12.5 µM and 11.7 µM.
`CCC(=C(c1ccc(OCCN(C)C)cc1)c1ccc(OCCN(C)C)cc1)c1ccccc1`: in data set [1], the IC50 is 3.36 µM. The inhibition result in data set [4] and in data set [5] was “inactive” each time.
Turning to `C=C(c1ccc(OCCN2CCCCCC2)cc1)c1ccc(OCCN2CCCCCC2)cc1`, the IC50 in [1] came to 1.04 µM. The CC50 at 48 h in [2] came to 9.8 µM. In [3], this compound registered a CC50 of 10.7 µM.
For the compound `CCC(=C(c1ccc(OCCN2CCCCC2)cc1)c1ccc(OCCN2CCCCC2)cc1)c1ccccc1`, in data set [1], the IC50 was above 10 µM. For the same compound, the inhibition result in data set [4] and in data set [5] was “inactive” in each case.
In the case of `c1cc(C(=C2CCCC2)c2ccc(OCCN3CCCCCC3)cc2)ccc1OCCN1CCCCCC1`, the IC50 in data set [1] stood at 2.7 µM. This compound also displayed a CC50 at 48 h in data set [2] of 26.2 µM. In data set [3], this compound returned a CC50 of 20.1 µM.
On the same counts, the results for `CCCC(=C(c1ccc(OCCN2CCCCCC2)cc1)c1ccc(OCCN2CCCCCC2)cc1)c1ccccc1` are 1.37 µM, 26.8 µM and 4.3 µM.
Consider `CCC(=C(c1ccc(OCCN2CCCC2)cc1)c1ccc(OCCN2CCCC2)cc1)c1ccccc1`, for which, in data set [1], the IC50 turned out to be 6.56 µM. The inhibition entry in data set [4] and in data set [5] was “inactive” in each case.
`CC(c1ccc(OCCN2CCCCCC2)cc1)c1ccc(OCCN2CCCCCC2)cc1`: the IC50 in [1] was determined as 0.8 µM. The compound also came in with a CC50 at 48 h in data set [2] of 8.12 µM. The compound further had a CC50 in [3] of 21.4 µM.
As to `CCC(=C(c1ccc(OCCCN2CCCC2)cc1)c1ccc(OCCCN2CCCC2)cc1)c1ccccc1`, the IC50 in [1] was above 10 µM. In addition, the inhibition result in data set [4] and in [5] was “inactive” throughout.
`c1ccc(C(=C(c2ccc(OCCN3CCCCCC3)cc2)c2ccc(OCCN3CCCCCC3)cc2)C2CCCCC2)cc1`: in [1], the IC50 is above 10 µM. The CC50 at 48 h in data set [2] is above 30 µM. In data set [3], this compound gave a CC50 above 30 µM.
In the case of `O=C(c1ccc(OCCN2CCCCCC2)cc1)c1ccc(OCCN2CCCCCC2)cc1`, in data set [1], the IC50 came out at 1.65 µM. The compound also gave a CC50 at 48 h in data set [2] of 13.9 µM. In data set [3], this compound yielded a CC50 above 30 µM.
The like results for `CC(C)(c1ccc(OCCN2CCCCCC2)cc1)c1ccc(OCCN2CCCCCC2)cc1` were, in that order, 0.75 µM, 7.61 µM and 17.6 µM.
The like results for `CCCC(CCC)=C(c1ccc(OCCN2CCCCCC2)cc1)c1ccc(OCCN2CCCCCC2)cc1` were, in that order, 3.38 µM, above 30 µM and above 30 µM.
Regarding `c1ccc(C(=C(c2ccc(OCCN3CCCCCC3)cc2)c2ccc(OCCN3CCCCCC3)cc2)c2ccccc2)cc1`, in data set [6], the inhibitory constant (Ki) is 1.1 µM. Also, the IC50 in data set [1] came out at 1.18 µM. The same compound displayed a CC50 at 48 h in data set [2] of 23.2 µM. In addition, the CC50 in data set [3] was above 30 µM.
For the compound `CCCCCC(CCCCC)=C(c1ccc(OCCN2CCCCCC2)cc1)c1ccc(OCCN2CCCCCC2)cc1`, the IC50 in data set [1] was above 10 µM. Further, in data set [2], the CC50 at 48 h came to 14.5 µM. Besides, the CC50 in data set [3] is above 30 µM.

In general, IC50 refers to the concentration that inhibits the measured activity by half. One may read the CC50 as the concentration giving 50% cytotoxicity. High values mean better tolerance by the cells, low ones harm at low concentration. As usually defined, the Ki is the equilibrium dissociation constant of an inhibitor or competing ligand from its target.
